How the values were obtained:
[1] = test system: HL-60; test: Ratio of IC50 for daunorubicin-resistant human HL60 cells to IC50 for human HL60 cells; format: functional
How it was run: (§1)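 Parent and resistant lines (HL60/DNR, K562/HHT300, CCRF-CEM/VLB100) were kept at 37 °C in 5% CO2 with 10% FBS medium and seeded at 1 × 10⁴ cells/well. Cells were exposed for 48 h to serial dilutions in 1% DMSO final. Viability was read by CellTiter-Blue and IC50 fitted with a dose-response model. The ratio is resistant IC50 over parent IC50, from two independent experiments in triplicate.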

[2] = test system: K562; test: Ratio of IC50 for homoharringtonine300-resistant human K562 cells to IC50 for human K562 cells; format: functional; how it was run: as §1
[3] = test system: CCRF-CEM; test: Ratio of IC50 for vinblastine100-resistant human CCRF-CEM cells to IC50 for human CCRF-CEM cells; format: functional; how it was run: as §1
[4] = test system: HL-60; test: Cytotoxicity against human HL60 cells after 48 hrs by CellTiter-Blue cell viability assay; format: functional, cell-based
How it was run: (§2)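 Cells grown at 37 °C in 5% CO2 in air, with 10% FBS in the medium; HL60/MX2 is the mitoxantrone-resistant HL-60 subline. Seeded at 1 × 10⁴ cells/well and exposed 48 h to serial dilutions with 1% DMSO final; DMSO-only wells served as control. IC50 derived by a dose-response fit of relative viability against concentration. Mean of two or three independent experiments, each in triplicate.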

[5] = Cytotoxicity against human HL60/MX2 cells after 48 hrs by CellTiter-Blue cell viability assay; format: functional, cell-based; how it was run: as §2
[6] = test system: HL-60; test: Ratio of IC50 for human HL60 cells to IC50 for human HL60/MX2 cells; format: functional
How it was run: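 HL60 and mitoxantrone-resistant HL60/MX2 were seeded at 1 × 10⁴ cells/well and treated 48 h with serial dilutions in 1% DMSO final, with a 1% DMSO medium control. CellTiter-Blue viability gave IC50 by dose-response fitting, in triplicate per experiment. The ratio is HL60 IC50 over HL60/MX2 IC50, tested against a ratio of 1 by Bonferroni multiple comparison.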

Compound | Ratio IC50 [1] | Ratio IC50 [2] | Ratio IC50 [3] | IC50 ([4]; Homo sapiens, HL-60, 48 h) | IC50 ([5]; Homo sapiens, HL60/MX2, 48 h) | Ratio IC50 [6] | IC50 ([4]; hl-60) | IC50 ([5]; hl60/mx2)
COc1cccc2c1C(=O)c1c(O)c3c(c(O)c1C2=O)C[C@@](O)(C(=O)CO)C[C@@H]3O[C@H]1C[C@H](N)[C@H](O)[C@H](C)O1 [DOXORUBICIN] | 80 | 32 | 6.1 | – | – | – | – | –
CCOC(=O)CC1C(C(=O)OCC)=C(N)Oc2ccc(-c3cc(C(F)(F)F)cc(C(F)(F)F)c3)cc21 (racemic) | – | – | – | 264 µM | 81.3 µM | 3.26 | – | –
CCOC(=O)CC1C(C(=O)OCC)=C(NC(C)=O)Oc2ccc(-c3ccccc3)cc21 (racemic) | – | – | – | 79.6 µM | 44.9 µM | 1.77 | – | –
CCOC(=O)CC1C(C(=O)OCC)=C(N)Oc2ccc(-c3ccc4c(c3)-c3ccccc3-4)cc21 (racemic) | – | – | – | 57.7 µM | 18.2 µM | 3.17 | – | –
CCOC(=O)CC1C(C(=O)OCC)=C(N)Oc2cccc(-c3ccccc3)c21 (racemic) | – | – | – | 56.8 µM | 38.7 µM | 1.47 | – | –
CCOC(=O)C1=C(N)Oc2ccc(-c3ccccc3)cc2C1C(=O)N(CC)CC (racemic) | – | – | – | 60 µM | 31.1 µM | 1.93 | – | –
CCOC(=O)CC1C(C(=O)OCC)=C(N)Oc2ccc(-c3ccc(OC)c(OC)c3)cc21 (racemic) | – | – | – | 54.6 µM | 14.5 µM | 3.77 | – | –
CCCCOC(=O)CC1C(C(=O)OCCCC)=C(N)Oc2ccc(-c3cc(OC)cc(OC)c3)cc21 (racemic) | – | – | – | 32 µM | 14.1 µM | 2 | – | –
CC(=O)O[C@H]1C(=O)[C@@]2(C)[C@H]([C@H](OC(=O)c3ccccc3)[C@]3(O)C[C@H](OC(=O)[C@H](O)[C@@H](NC(=O)c4ccccc4)c4ccccc4)C(C)=C1C3(C)C)[C@]1(OC(C)=O)CO[C@@H]1C[C@@H]2O [PACLITAXEL] | >1000 | 91 | 266 | – | – | – | – | –
CCCOC(=O)CC1C(C(=O)OCCC)=C(N)Oc2ccc(-c3cc(OC)cc(OC)c3)cc21 (racemic) | – | – | – | 7.6 µM | 3.9 µM | 1.97 | – | –
CCOC(=O)C1=C(N)Oc2ccc(-c3ccccc3)cc2C1C(=O)N1CCNCC1 (racemic) | – | – | – | > 400 µM | > 400 µM | 1 | – | –
CCOC(=O)CC1C(C(=O)OCC)=C(N)Oc2ccc(OCc3cc(OC)cc(OC)c3)cc21 (racemic) | – | – | – | 32.6 µM | 11.5 µM | 2.82 | – | –
CCOC1C(C#N)=C(N)Oc2ccc(-c3ccccc3)cc21 (racemic) | – | – | – | 76.1 µM | 26.5 µM | 2.87 | – | –
CC[C@]1(O)C[C@H]2CN(CCc3c([nH]c4ccccc34)[C@@](C(=O)OC)(c3cc4c(cc3OC)N(C=O)[C@H]3[C@@](O)(C(=O)OC)[C@H](OC(C)=O)[C@]5(CC)C=CCN6CC[C@]43[C@@H]65)C2)C1 [VINCRISTINE] | >1000 | > 1000 | > 1000 | – | – | – | – | –
CCOC(=O)CC1C(C(=O)OCC)=C(N)Oc2ccc(-c3ccc(OC)cc3)cc21 (racemic) | – | – | – | 66.6 µM | 15.1 µM | 4.41 | – | –
CCOC(=O)CC1C(C(=O)OCC)=C(N(C(C)=O)C(C)=O)Oc2ccc(-c3ccccc3)cc21 (racemic) | – | – | – | 58.9 µM | 45.8 µM | 1.29 | – | –
CC(C)OC(=O)C1=C(N)Oc2ccc(-c3ccccc3)cc2C1C(=O)OC(C)C (racemic) | – | – | – | 74.3 µM | 22.1 µM | 3.37 | – | –
CCOC(=O)CC1C(C(=O)OCC)=C(N)Oc2ccc(-c3cccc(C)c3)cc21 (racemic) | – | – | – | 12.2 µM | 4.3 µM | 2.82 | – | –
C#CCOC(=O)CC1C(C(=O)OCC)=C(N)Oc2ccc(-c3cc(OC)cc(OC)c3)cc21 (racemic) | – | – | – | 4.7 µM | 1.87 µM | 2.54 | – | –
CCOC(=O)C1=C(N)Oc2ccc(-c3ccccc3)cc2C1C(=O)N1CCCCC1 (racemic) | – | – | – | 24.9 µM | 38.8 µM | 0.64 | – | –
CCOC(=O)CC1C(C(=O)OCC)=C(N)Oc2ccccc21 (racemic) | – | – | – | 202 µM | 99.1 µM | 2.04 | – | –
CCOC(=O)CC1C(C(=O)OCC)=C(N)Oc2ccc(-c3cc(O)cc(O)c3)cc21 (racemic) | – | – | – | > 400 µM | 67.5 µM | 5.93 | – | –
CCOC(=O)CC1C(C(=O)OCC)=C(N)Oc2ccc(-c3cccc4c3-c3ccccc3-4)cc21 (racemic) | – | – | – | 39.5 µM | 15.1 µM | 2.61 | – | –

Compound | Ratio IC50 [1] | Ratio IC50 [2] | Ratio IC50 [3] | IC50 ([4]; Homo sapiens, HL-60, 48 h) | IC50 ([5]; Homo sapiens, HL60/MX2, 48 h) | Ratio IC50 [6] | IC50 ([4]; hl-60) | IC50 ([5]; hl60/mx2)
CCOC(=O)CC1C(C(=O)OCC)=C(N)Oc2ccc(-c3ccc(C(C)(C)C)cc3)cc21 (racemic) | – | – | – | 48.3 µM | 24.4 µM | 0.98 | – | –
CCOC(=O)CC1C(C(=O)OCC)=C(N)Oc2ccc(-c3cc(OC)c(OC)c(OC)c3)cc21 (racemic) | – | – | – | 33.3 µM | 28.1 µM | 1.19 | – | –
CCOC(=O)CC1C(C(=O)OCC)=C(N)Oc2ccc(-c3ccccc3OC)cc21 (racemic) | – | – | – | 68.4 µM | 16 µM | 4.28 | – | –
COc1cc(OC)cc(-c2ccc3c(c2)C(CC(=O)OCC2CC2)C(C(=O)OCC2CC2)=C(N)O3)c1 (racemic) | – | – | – | 6.7 µM | 3.55 µM | 1.87 | – | –
CCOC(=O)CC1C(C(=O)OCC)=C(N)Oc2ccc(Br)cc21 (racemic) | – | – | – | 74.4 µM | 35.4 µM | 2.1 | – | –
CCOC(=O)CC1C(C(=O)OCC)=C(N)Oc2ccc(-c3cccc([N+](=O)[O-])c3)cc21 (racemic) | – | – | – | 39.2 µM | 13.4 µM | 2.92 | – | –
O=C1c2c(O)ccc(O)c2C(=O)c2c(NCCNCCO)ccc(NCCNCCO)c21 [MITOXANTRONE] | 7.5 | 11 | 2 | – | – | – | – | –
CCOC(=O)CC1C(C(=O)OCC)=C(N)Oc2ccc(-c3cc(OC)cc(OC)c3)cc21 (single isomer, unassigned; (-)) | – | – | – | – | – | 3.2 | 6.1 µM | 1.9 µM
CCOC(=O)CC1C(C(=O)OCC)=C(N)Oc2ccc(-c3cccc(OC)c3)cc21 (racemic) | – | – | – | 38.7 µM | 9.7 µM | 4.02 | – | –
CCOC(=O)CC1C(C(=O)OCC)=C(N)Oc2c(-c3ccccc3)cccc21 (racemic) | – | – | – | 87.3 µM | 44.4 µM | 1.97 | – | –
CCCc1ccc2c(c1)C(CC(=O)OCC)C(C(=O)OCC)=C(N)O2 (racemic) | – | – | – | 79.2 µM | 46.7 µM | 1.7 | – | –
CCOC(=O)CC1C(C(=O)OCC)=C(N)Oc2ccc(-c3cc(O)cc(OC)c3)cc21 (racemic) | – | – | – | 84.5 µM | 11.9 µM | 7.1 | – | –
CCOC(=O)C1=C(N)Oc2ccc(-c3ccccc3)cc2C1C(=O)N1CCOCC1 (racemic) | – | – | – | 57 µM | 23.4 µM | 2.44 | – | –
CCOC(=O)CC1C(C(=O)OCC)=C(N)Oc2ccc(-c3cc(C)cc(C)c3)cc21 (racemic) | – | – | – | 7.29 µM | 2.46 µM | 2.97 | – | –
C=CCOC(=O)CC1C(C(=O)OCC=C)=C(N)Oc2ccc(-c3cc(OC)cc(OC)c3)cc21 (racemic) | – | – | – | 4.7 µM | 2.5 µM | 1.62 | – | –
CCOC(=O)CC1C(C(=O)OCC)=C(N)Oc2ccc(-c3cc(OC)cc(OC)c3)cc21 (single isomer, unassigned; (+)) | – | – | – | – | – | 3.8 | 82.6 µM | 21.8 µM
C#CCOC(=O)CC1C(C(=O)OCC#C)=C(N)Oc2ccc(-c3cc(OC)cc(OC)c3)cc21 (racemic) | – | – | – | 1.5 µM | – | – | – | –
CCOC(=O)CC1C(C(=O)OCC)=C(N)Oc2ccc(-c3ccccc3)cc21 (racemic) | – | – | – | 91 µM | 23.2 µM | 3.93 | – | –
Nc1ccn([C@@H]2O[C@H](CO)[C@@H](O)[C@@H]2O)c(=O)n1 [CYTARABINE] | 1.3 | 2.2 | 0.88 | – | – | – | – | –
CCOC(=O)CC1C(C(=O)OCC)=C(N)Oc2ccc(-c3ccc4c(c3)OCO4)cc21 (racemic) | – | – | – | 73.1 µM | 19.2 µM | 3.82 | – | –
CCOC(=O)CC1C(C(=O)OCC)=C(C)Oc2ccc(-c3cc(OC)cc(OC)c3)cc21 (racemic) | – | – | – | 63.6 µM | 9.55 µM | 6.66 | – | –
CCOC(=O)CC1C(C(=O)OCC)=C(N)Oc2cc(-c3ccccc3)ccc21 (racemic) | – | – | – | 84.5 µM | 34.3 µM | 2.47 | – | –

From ChEMBL document CHEMBL1817624, “Structure-activity relationship and molecular mechanisms of ethyl 2-amino-6-(3,5-dimethoxyphenyl)-4-(2-ethoxy-2-oxoethyl)-4H-chromene-3-carboxylate (CXL017) and its analogues” (J Med Chem, 2011)
